The experiment has as its target T1, Interleukin-5 (Mus musculus) (UniProt P04401).
T1 sequence (whole entry): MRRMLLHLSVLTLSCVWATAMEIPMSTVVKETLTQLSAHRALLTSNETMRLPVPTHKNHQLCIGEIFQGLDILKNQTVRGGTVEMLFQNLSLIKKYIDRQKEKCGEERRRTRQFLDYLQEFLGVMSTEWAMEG
Briefly: Inhibition interleukin-5 in mouse Y16 cells at 30 uM after 48 hrs by WST-1 assay. The class given is cell-based. Put shortly:
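IL-5-dependent pro-B Y16 cells stimulated with 3 U/mL mIL-5 and incubated 48 h with or without sample; cell metabolism read by WST-1 as proliferation index.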
On the technique in general: Tetrazolium dyes change colour on reduction, which living cells bring about.
The term inhibition denotes the percentage by which the read-out fell short of the control. On to `COc1ccc(C(O)CCc2coc3cccc(OCC4CCCCC4)c3c2=O)cc1` (centres undefined), for which the inhibition came out at 94%.

Compound `O=c1c(CCC(O)c2ccc(O)cc2)coc2cccc(OCC3CCCCC3)c12` (centres undefined) had an inhibition of 94%.

With `O=C(CCc1coc2cccc(OCC3CCCCC3)c2c1=O)c1ccc2ccccc2c1`, the inhibition was determined as 10%.

As for `Cc1ccc(C(=O)CCc2coc3cccc(OCC4CCCCC4)c3c2=O)cc1`, the inhibition stood at 70%.

On to `COc1ccc(C(=O)CCc2coc3cccc(OCC4CCCCC4)c3c2=O)cc1`, for which the inhibition is 91%.

`N#Cc1ccc(C(O)CCc2coc3cccc(OCC4CCCCC4)c3c2=O)cc1` (centres undefined) displayed an inhibition of 94%.

Regarding `O=C(CCc1coc2cccc(OCC3CCCCC3)c2c1=O)c1ccccc1`, the inhibition was 12.3%.

`O=c1c(CCC(O)c2ccc(Cl)cc2)coc2cccc(OCC3CCCCC3)c12` (centres undefined) showed an inhibition of 94%.

As for `O=C(CCc1coc2cccc(OCC3CCCCC3)c2c1=O)c1ccc(F)cc1`, the inhibition was found to be 93%.

In the case of `CC(C)(C)c1ccc(C(O)CCc2coc3cccc(OCC4CCCCC4)c3c2=O)cc1` (centres undefined), the inhibition came out at 6.6%.

In turn, `O=c1c(CCC(O)c2ccccc2)coc2cccc(OCC3CCCCC3)c12` (centres undefined) came in with an inhibition of 94%.

Compound `O=C(CCc1coc2cccc(OCC3CCCCC3)c2c1=O)c1ccc(Cl)cc1` registered an inhibition of 94%.

Take `O=C(CCc1coc2cccc(OCC3CCCCC3)c2c1=O)c1ccc(Cl)c(Cl)c1`: the inhibition is 68%.

`CC(C)(C)c1ccc(C(=O)CCc2coc3cccc(OCC4CCCCC4)c3c2=O)cc1` returned an inhibition of 6.7%.

Compound `COc1ccc(C(=O)CCC2COc3cccc(OCC4CCCCC4)c3C2=O)cc1` (centres undefined) registered an inhibition of 34%.

The compound `O=c1c(CCC(O)c2ccc(F)cc2)coc2cccc(OCC3CCCCC3)c12` (centres undefined) yielded an inhibition of 94%.

`O=c1c(CCC(O)c2ccc3ccccc3c2)coc2cccc(OCC3CCCCC3)c12` (centres undefined): the inhibition amounted to 86%.

`O=C(CCc1coc2cccc(OCC3CCCCC3)c2c1=O)c1ccc(C(F)(F)F)cc1` yielded an inhibition of 5.3%.

In turn, `O=c1c(CCC(O)c2ccc(Cl)c(Cl)c2)coc2cccc(OCC3CCCCC3)c12` (centres undefined) gave an inhibition of 94%.

As for `Cc1ccc(C(O)CCc2coc3cccc(OCC4CCCCC4)c3c2=O)cc1` (centres undefined), the inhibition amounted to 13.5%.

The compound `O=c1c(CCC(O)c2ccc(C(F)(F)F)cc2)coc2cccc(OCC3CCCCC3)c12` (centres undefined) yielded an inhibition of 55%.

In the case of `O=C(CCc1coc2cccc(OCC3CCCCC3)c2c1=O)c1ccc(O)cc1`, the inhibition was 80%.

Turning to `O=C(CCC1COc2cccc(OCC3CCCCC3)c2C1=O)c1ccc(Cl)c(Cl)c1` (centres undefined), the inhibition stood at 40%.

`N#Cc1ccc(C(=O)CCc2coc3cccc(OCC4CCCCC4)c3c2=O)cc1` displayed an inhibition of 93%.

Source of the values: ChEMBL document CHEMBL2375275, “Design and synthesis of novel chromenone derivatives as interleukin-5 inhibitors” (Bioorg Med Chem, 2013).
